Results: ChEMBL document CHEMBL1126036, “Quinolone antibacterial agents. Synthesis and structure-activity relationships of a series of amino acid prodrugs of racemic and chiral 7-(3-amino-1-pyrrolidinyl)quinolones. Highly soluble quinolone prodrugs with in vivo pseudomonas activity” (J Med Chem, 1992)

Legend:
Enterococcus faecalis = experiment: In vitro antibacterial activity against gram positive Enterococcus faecalis MGH-2.; format: functional
Escherichia coli [1] = experiment: In vitro antibacterial activity against gram negative Escherichia coli Vogel.; format: functional
Streptococcus pyogenes = experiment: In vitro antibacterial activity against gram positive Streptococcus pyogenes C-203.; format: functional
Staphylococcus aureus [2] = experiment: In vitro antibacterial activity against gram positive Staphylococcus aureus H-228.; format: functional
Klebsiella pneumoniae = experiment: In vitro antibacterial activity against gram negative Klebsiella pneumoniae MGH-2.; format: functional
Staphylococcus aureus [3] = experiment: In vitro antibacterial activity against gram positive Staphylococcus aureus UC76.; format: functional
Enterobacter cloacae = experiment: In vitro antibacterial activity against gram negative Enterobacter cloacae MA 2646.; format: functional
Pseudomonas aeruginosa = experiment: In vitro antibacterial activity against gram negative Pseudomonas aeruginosa UI-18.; format: functional
Streptococcus pneumoniae [4] = experiment: In vitro antibacterial activity against gram positive Streptococcus pneumoniae SV-1.; format: functional
Providencia rettgeri = experiment: In vitro antibacterial activity against gram negative Providencia rettgeri M-1771.; format: functional
[5] = Solubility (at pH 7.4); format: physicochemical; settings: buffer, read-out: S
Outline: (§1)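 Solubility was measured either from HPLC peak areas at equilibrium or by a conventional weight-per-volume method. All solutions were held for 24 h before measurement.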

[6] = Solubility (at pH 4); format: physicochemical; settings: buffer, read-out: S; outline: as §1
Streptococcus pneumoniae [7] = experiment: In vivo potency against acute systemic infection in mouse caused by Streptococcus pneumoniae SV-1 on subcutaneous injection.; format: functional; settings: sc, read-out: PD50
Outline: (§2)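 Acute systemic mouse infection. A single subcutaneous dose was injected at the time of challenge. Potency is reported as the median protective dose (PD50, mg/kg), determined by earlier published methods.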

[8] = Solubility (in 0.1 N HCl); format: physicochemical; settings: read-out: S; outline: as §1
Streptococcus pneumoniae [9] = experiment: In vivo potency against acute systemic infection in mouse caused by Streptococcus pneumoniae SV-1 on oral administration by gavage.; format: functional; settings: read-out: PD50
Outline: (§3)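 Acute systemic mouse infection. A single oral dose was given by gavage at the time of challenge. Potency is reported as the median protective dose (PD50, mg/kg), determined by earlier published methods.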

Escherichia coli [10] = experiment: In vivo potency against acute systemic infection in mouse caused by Escherichia coli Vogel on oral administration by gavage.; format: functional; settings: read-out: PD50; outline: as §3
[11] = Aqueous solubility; format: physicochemical; settings: water (aqueous); read-out: S; outline: as §1
Escherichia coli [12] = experiment: In vivo potency against acute systemic infection in mouse caused by Escherichia coli vogel on subcutaneous injection.; format: functional; settings: sc, read-out: PD50; outline: as §2
[13] = target: DNA gyrase (Escherichia coli) (UniProt P0AES6+P0AES4); experiment: In vitro concentration inhibiting DNA gyrase induced cleavage in Escherichia coli H560.; format: functional
Outline: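 DNA gyrase test run as described in earlier work. The value is the drug concentration (µg/mL) needed to cause DNA cleavage.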

Mus musculus [14] = experiment: In vivo potency against acute systemic infection in mouse caused by Streptococcus pyogenes C-203 on oral administration by gavage; format: functional; settings: read-out: PD50; outline: as §3
Mus musculus [15] = experiment: In vivo potency against acute systemic infection in mouse caused by Streptococcus pyogenes C-203 on subcutaneous injection; format: functional; settings: sc, read-out: PD50; outline: as §2

| SMILES | MIC (Enterococcus faecalis) [µg/mL] | MIC (Escherichia coli [1]) [µg/mL] | MIC (Streptococcus pyogenes) [µg/mL] | MIC (Staphylococcus aureus [2]) [µg/mL] | MIC (Klebsiella pneumoniae) [µg/mL] | MIC (Staphylococcus aureus [3]) [µg/mL] | MIC (Enterobacter cloacae) [µg/mL] | MIC (Pseudomonas aeruginosa) [µg/mL] | MIC (Streptococcus pneumoniae [4]) [µg/mL] | MIC (Providencia rettgeri) [µg/mL] | solubility [5] [µg/mL] | solubility [6] [mg/mL] | ED50 (Streptococcus pneumoniae [7]) [mg/kg] | solubility [8] [µg/mL] | ED50 (Streptococcus pneumoniae [9]) [mg/kg] | ED50 (Escherichia coli [10]) [mg/kg] | solubility [11] [mg/mL] | ED50 (Escherichia coli [12]) [mg/kg] | Cleavage [13] [µg/mL] | also measured |
| --- | --- | --- | --- | --- | --- | --- | --- | --- | --- | --- | --- | --- | --- | --- | --- | --- | --- | --- | --- | --- |
| Cl.NCCCC[C@H](N)C(=O)NC1CCN(c2c(F)cc3c(=O)c(C(=O)O)cn(C4CC4)c3c2F)C1.O (stereo not given in full) | 6.3 | 6.3 | 6.3 | 0.4 | 12.5 | 0.2 | 3.1 | 12.5 | 6.3 | 12.5 |  |  |  |  |  |  |  |  |  |  |
| Cl.NCCCC[C@H](N)C(=O)NC1CCN(c2cc3c(cc2F)c(=O)c(C(=O)O)cn3C2CC2)C1.O (stereo not given in full) | > 25 | 12.5 | 12.5 | 25 | 12.5 | 3.1 | 12.5 | 25 | 25 | 25 | 110 | > 100 | 12 | 69000 | > 100 | 10 | 93 | 1 |  |  |
| C[C@@H](N)C(=O)NC1CCN(c2cc3c(cc2F)c(=O)c(C(=O)O)cn3C2CC2)C1.Cl.O (stereo not given in full) | 0.2 | 0.8 | 0.013 | 0.4 | 0.8 | 0.05 | 0.8 | 1.6 | 0.025 | 1.6 | 240 | > 100 | 3.1 | > 100000 | > 100 | > 100 | > 100 | 4.1 | 1 |  |
| Cl.NCC(=O)NC1CCN(c2c(F)c(N)c3c(=O)c(C(=O)O)cn(C4CC4)c3c2F)C1.O (stereo not given) | 0.4 | 0.2 | 0.2 | 0.4 | 0.4 | 0.1 | 0.2 | 1.6 | 0.4 | 0.4 | 70 | 69 | 16 | 3500 | 29 | 1 | 17 | 0.4 | 5 | ED50 (Mus musculus [14]): 36 mg/kg; ED50 (Mus musculus [15]): 8.1 mg/kg |
| C[C@H](N)C(=O)N[C@H]1CCN(c2c(F)cc3c(=O)c(C(=O)O)cn(C4CC4)c3c2F)C1.Cl.O | 0.1 | 0.1 | 0.1 | 0.1 | 0.2 | 0.025 | 0.1 | 0.1 | 0.1 | 0.2 | 70 | 19 | 9 | 5400 | 25 | 1 | 33 | 0.4 | 2.5 |  |
| C[C@H](N)C(=O)NC1CCN(c2cc3c(cc2F)c(=O)c(C(=O)O)cn3C2CC2)C1.Cl.O (stereo not given in full) | 1.6 | 0.4 | 0.4 | 3.1 | 0.8 | 0.4 | 0.8 | 1.6 | 0.4 | 1.6 | 270 | > 100 | 13 | > 100000 | > 100 | 5 | > 100 | 0.5 | 1 | ED50 (Mus musculus [14]): > 100 mg/kg; ED50 (Mus musculus [15]): 5 mg/kg |
| Cl.NCC(=O)NC1CCN(c2nc3c(cc2F)c(=O)c(C(=O)O)cn3C2CC2)C1.O (stereo not given) | 0.8 | 0.2 | 0.1 | 1.6 | 0.4 | 0.4 | 0.4 | 3.1 | 0.8 | 0.8 |  | > 200 | 10 | 67000 | 37 |  | > 200 |  | 2.5 |  |
| Cl.NCC(=O)NC1CCN(c2c(F)cc3c(=O)c(C(=O)O)cn(C4CC4)c3c2F)C1.O (stereo not given) | 0.4 | 0.2 | 0.2 | 0.4 | 0.4 | 0.1 | 0.2 | 1.6 | 0.4 | 0.4 |  | 20 | 16 | 4600 | 29 | 1 | 33 | 0.4 | 5 |  |
| Cl.N[C@@H]1CCN(c2c(F)cc3c(=O)c(C(=O)O)cn(C4CC4)c3c2F)C1.O | 0.05 | 0.013 | 0.05 | 0.05 | 0.013 | 0.006 | 0.006 | 0.1 | 0.025 | 0.025 |  |  | 9 |  | 14 | 0.9 | 11 | 0.2 | 0.5 |  |
| Cl.NCC(=O)NC1CCN(c2cc3c(cc2F)c(=O)c(C(=O)O)cn3C2CC2)C1.O (stereo not given) | 1.6 | 0.4 | 0.1 | 3.1 | 0.8 | 0.4 | 0.4 | 1.6 | 0.4 | 1.6 | 220 | > 100 | 18 | > 100000 | > 100 | 6.3 | > 100 | 1.1 | 2.5 |  |
| C[C@H](N)C(=O)N[C@@H]1CCN(c2c(F)c(N)c3c(=O)c(C(=O)O)cn(C4CC4)c3c2F)C1.Cl.O | 0.4 | 0.4 | 0.2 | 0.4 | 0.8 | 0.025 | 0.8 | 3.1 | 0.2 | 1.6 | 40 | 71 | 7.7 | 3200 | 18 | 2.2 | 21 | 0.5 | 5 | ED50 (Mus musculus [14]): 20 mg/kg; ED50 (Mus musculus [15]): 6.3 mg/kg |
| C[C@H](N)C(=O)N[C@@H]1CCN(c2c(F)cc3c(=O)c(C(=O)O)cn(C4CC4)c3c2F)C1.Cl.O | 0.8 | 0.4 | 0.4 | 0.8 | 0.8 | 0.2 | 0.2 | 3.1 | 0.4 | 0.8 | 70 | 30 | 19 | 6000 | 25 | 1 | 29 | 0.6 | 2.5 |  |
| C[C@@H](N)C(=O)NC1CCN(c2c(F)cc3c(=O)c(C(=O)O)cn(C4CC4)c3c2F)C1.Cl.O (stereo not given in full) | 0.025 | 0.2 | 0.006 | 0.05 | 0.4 | 0.006 | 0.4 | 1.6 | 0.013 | 0.8 |  | 19.4 | 1 | 3600 | > 100 | 31 | 42 | 2 | 2.5 |  |
| Cl.N[C@@H](Cc1ccccc1)C(=O)NC1CCN(c2c(F)cc3c(=O)c(C(=O)O)cn(C4CC4)c3c2F)C1.O (stereo not given in full) | 25 | 0.8 | > 25 | 3.1 | 1.6 | 1.6 | 1.6 | 25 | > 25 | 3.1 |  | 21 |  | 7200 |  | 5 | 31 | 1 | 7.5 |  |
| Cl.N[C@@H](Cc1ccccc1)C(=O)NC1CCN(c2cc3c(cc2F)c(=O)c(C(=O)O)cn3C2CC2)C1.O (stereo not given in full) | 0.4 | 0.8 | 0.4 | 0.8 | 3.1 | 0.2 | 0.8 | 6.3 | 0.4 | 3.1 | 300 | 66 | 5 | 9200 | > 50 | 5 | 44 | 1 | 25 |  |
